In general, IC50 refers to the concentration needed to halve the response being measured. Low values mean greater potency, high ones weaker potency. For orientation: inhibition means the percentage by which the read-out fell short of the control.

Molecules are shown by their SMILES. Active and inactive are the calls of the source. The rule behind the calls is not given here.

A short description of test [1]: Inhibition of rat intestinal alpha-glucosidase after 5 mins by spectrophotometry. The method in brief:
(§1)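 Enzyme source was the supernatant of sonicated rat intestinal homogenate after centrifugation. Sample (5 mg/mL DMSO stock) in 100 mM phosphate buffer pH 6.8 was preincubated with enzyme for 5 min, then 5 mM p-nitrophenyl-α-D-glucopyranoside added. p-Nitrophenol was read at 405 nm 5 min later, with substrate-free blanks and a DMSO control. Inhibition (%) = (1 − B/A) × 100; IC50 by logarithmic regression.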

Test [2] concerns Radical scavenging activity. Put plainly: Antioxidant activity assessed as DPPH radical scavenging activity at 25 ug/mL after 30 mins by spectrophotometry. It counts as functional. The essentials:
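Test sample in DMSO (1 mg/mL stock) was mixed with 0.1 M Tris–HCl pH 7.4 and 0.5 mM DPPH in absolute ethanol. The mixture was shaken and kept in the dark 30 min, then absorbance read at 517 nm. Scavenging (%) = (1 − B/A) × 100 against a control without sample.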

The species entered for test [3] is Rattus norvegicus. The experiment in a line: Inhibition of rat intestinal alpha-glucosidase at 100 ug/mL after 5 mins by spectrophotometry. The method in brief: as §1
In test [4] the test system is Rattus norvegicus. Put plainly: Antihyperglycemic activity in overnight fasted starch-induced hyperglycemic Wistar rat assessed as decrease in plasma glucose level at 100 mg/kg, po administered 15 mins before starch challenge measured after 30 to 120 mins by glucose oxidase method. Format: functional, organism-based. Set-up: dose 100 mg/kg. The method in brief:
(§2)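 Wistar rats of either sex (195–215 g), housed at 22 °C with a 12 h light/dark cycle, fasted overnight. Test agent suspended in normal saline and given orally by gastric intubation; controls received saline. Soluble starch (2 g/kg in saline) fed 15 min later. Retro-orbital blood was collected into EDTA for plasma glucose at 0–120 min. Plasma glucose AUC by trapezoid formula.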

Test [5] is filed under the species Rattus norvegicus. The experiment in a line: Mixed noncompetitive inhibition of rat intestinal alpha-glucosidase at 10.6 uM by Lineweaver-Burke plot analysis. The essentials:
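Conditions follow the rat intestinal α-glucosidase/p-NPG assay, but Vmax kinetics were recorded over 10 min at 30 s intervals after a 10 s lag following substrate addition. Substrate was used at various dilutions, with or without preincubation of inhibitor. Data were analysed on a Lineweaver–Burk plot.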

The test system of test [6] is Rattus norvegicus. The experiment in a line: Antihyperglycemic activity in overnight fasted starch-induced hyperglycemic Wistar rat assessed as decrease in plasma glucose level at 10 mg/kg, po administered 15 mins before starch challenge measured after 30 to 120 mins by glucose oxidase method. It counts as functional, organism-based. Set-up: dose 10 mg/kg. The method in brief: as §2

With `CC(=O)c1cc2cc(-c3ccc(N4CCOCC4)cc3)ccc2oc1=O`, the IC50 in test [1] amounted to 49 µM. In test [2], the Activity worked out at 20.5%. For the same molecule, the inhibition in the test filed under Rattus norvegicus [3] amounted to 85.1%.

`CC(=O)c1cc2cc(-c3ccc(Cl)cc3)ccc2oc1=O` yielded an IC50 in test [1] of 96.4 µM. Moreover, the Activity in test [2] stood at 12.5%. Besides, in the test listed under Rattus norvegicus [3], the inhibition was found to be 76.9%.

In turn, `Cc1c(Cl)c(=O)oc2cc(O)ccc12` gave a concentration for half-maximal inhibition (IC50) in test [1] of 128 µM. The Activity in test [2] amounted to 20.8%. The same molecule displayed an inhibition in the test listed under Rattus norvegicus [3] of 77.8%.

Take `O=C(c1ccccc1)c1cc2cc(-c3ccccc3)ccc2oc1=O`: the IC50 in test [1] amounted to 52.2 µM. In addition, in test [2], the Activity was determined as 2.45%. Besides, the inhibition in the test listed under Rattus norvegicus [3] stood at 70%.

As to `COc1ccc(-c2ccc3oc(=O)c(C(C)=O)cc3c2)cn1`, the half-inhibitory concentration (IC50) in test [1] was found to be 28.2 µM. For the same molecule, the result in test [2] was inactive. For the same molecule, the inhibition in the test filed under Rattus norvegicus [3] amounted to 86%. In the test with Rattus norvegicus [4], the outcome was Active. Moreover, the inhibition result in the test listed under Rattus norvegicus [5] is “Active”.

In test [1], `Cc1c(O)ccc2c(CCl)cc(=O)oc12` registered an IC50 of 68.7 µM. For the same molecule, the Activity in test [2] turned out to be 28.5%. The inhibition in the test filed under Rattus norvegicus [3] is 72.7%.

With `O=C(c1ccccc1)c1cc2ccccc2oc1=O`, the Activity in test [2] came to 30.8%. In the test filed under Rattus norvegicus [3], this molecule registered an inhibition of 44.4%.

For the molecule `CCOC(=O)c1cc2cc(-c3ccc(C)cc3)ccc2oc1=O`, in test [1], inhibition was half-maximal at 112 µM (IC50). The outcome in test [2] was inactive. This molecule also showed an inhibition in the test filed under Rattus norvegicus [3] of 65.9%.

In the case of `CC(=O)c1cc2ccccc2oc1=O`, the Activity in test [2] came to 0.83%. For the same molecule, the inhibition in the test listed under Rattus norvegicus [3] is 53.2%.

Molecule `Cc1c(C#N)c(=O)oc2ccc(-c3ccccc3)cc12` gave a half-inhibitory concentration (IC50) in test [1] of 52.9 µM. Further, the Activity in test [2] was 10.4%. In the test listed under Rattus norvegicus [3], this molecule displayed an inhibition of 95.5%.

Take `O=C(c1ccccc1)c1cc2ccc(O)cc2oc1=O`: in test [2], the result was inactive. This molecule also returned an inhibition in the test filed under Rattus norvegicus [3] of 53.7%.

`CCOC(=O)c1cc2cc(-c3cncnc3)ccc2oc1=O` registered an IC50 in test [1] of 40.5 µM. The outcome in test [2] was inactive. The inhibition in the test filed under Rattus norvegicus [3] stood at 80.4%.

`O=c1cc(CCl)c2ccc(O)cc2o1` had an IC50 in test [1] of 243 µM. In test [2], the Activity was 1.32%. Moreover, the inhibition in the test filed under Rattus norvegicus [3] stood at 78.3%.

In test [1], `CCOC(=O)c1cc2cc(-c3ccccc3)ccc2oc1=O` came in with an IC50 of 186 µM. In addition, in test [2], the Activity came out at 4.8%. In the test listed under Rattus norvegicus [3], this molecule returned an inhibition of 77.1%.

As to `CC(=O)c1cc2cc(-c3cccnc3)ccc2oc1=O`, half-maximal inhibition in test [1] (IC50) was put at 58.1 µM. For the same molecule, the Activity in test [2] is 3.72%. Besides, in the test listed under Rattus norvegicus [3], the inhibition stood at 96.4%.

Turning to `CC(=O)c1cc2cc(-c3ccc(C)cc3)ccc2oc1=O`, the IC50 in test [1] stood at 52.6 µM. The result in test [2] was inactive. In the test listed under Rattus norvegicus [3], this molecule registered an inhibition of 86.5%.

As for `COc1ccc(-c2ccc3oc(=O)c(C#N)c(C)c3c2)cn1`, in test [1], the IC50 is 44.5 µM. For the same molecule, the Activity in test [2] stood at 35%. Moreover, the inhibition in the test listed under Rattus norvegicus [3] was 93.1%.

Take `CCOC(=O)c1cc2ccccc2oc1=O`: in test [2], the Activity amounted to 1.82%. The inhibition in the test listed under Rattus norvegicus [3] amounted to 47%.

Consider `CC(=O)c1cc2cc(Br)ccc2oc1=O`, for which the Activity in test [2] is 1.52%. This molecule displayed an inhibition in the test listed under Rattus norvegicus [3] of 31.9%.

For `CCOC(=O)c1cc2ccc(O)cc2oc1=O`, 91 µM corresponded to half-maximal inhibition in test [1] (IC50). Moreover, the outcome in test [2] was inactive. The inhibition in the test listed under Rattus norvegicus [3] was determined as 77.6%.

In test [1], `CC(=O)c1cc2cc(-c3ccc(F)cc3)ccc2oc1=O` yielded an IC50 of 53.1 µM. Also, the Activity in test [2] was 15.6%. The molecule further returned an inhibition in the test listed under Rattus norvegicus [3] of 74.3%.

Regarding `C[C@H]1O[C@H](O[C@H]2[C@H](O)[C@@H](O)[C@@H](O[C@H]3[C@H](O)[C@@H](O)C(O)O[C@@H]3CO)O[C@@H]2CO)[C@H](O)[C@@H](O)[C@@H]1N[C@H]1C=C(CO)[C@@H](O)[C@H](O)[C@H]1O` (some centres undefined), the outcome with Rattus norvegicus [6] was Active.

Consider `CC(=O)c1cc2cc(-c3ccccc3)ccc2oc1=O`, for which the Activity in test [2] turned out to be 19.6%. In addition, in the test filed under Rattus norvegicus [3], the inhibition result is “inactive”.

The molecule `CCOC(=O)c1cc2cc(-c3ccc(F)cc3)ccc2oc1=O` had an IC50 in test [1] of 37.6 µM. Also, in test [2], the outcome was inactive. In the test filed under Rattus norvegicus [3], the inhibition is 66.7%.

`O=C(c1ccccc1)c1cc2cc(Br)ccc2oc1=O`: the Activity in test [2] is 2.22%. The same molecule showed an inhibition in the test listed under Rattus norvegicus [3] of 18.1%.

Turning to `CCOC(=O)c1cc2cc(-c3ccc(OC)nc3)ccc2oc1=O`, in test [1], the IC50 was 105 µM. For the same molecule, the result in test [2] was inactive. This molecule showed an inhibition in the test listed under Rattus norvegicus [3] of 76.9%.

`CC(=O)c1cc2cc(-c3cncnc3)ccc2oc1=O`: the IC50 in test [1] was 37.2 µM. The result in test [2] was inactive. In the test listed under Rattus norvegicus [3], this molecule displayed an inhibition of 83.5%.
